Where two headings read alike, the source gives them in different places.

Data set [1] can be described thus: Ion-mobility mass spectrometry. The data set is classed as physicochemical. The note with it: IM-MS, 200 μM in water.
The nature of the next data set: Atomic force microscopy. The data set is classed as physicochemical. An outline of the steps:
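Samples were N-acetyl/C-amide peptides at 200 μM in water, with no buffer, to slow aggregation and limit charge screening. Peptide stocks were made in filtered deionized water, flash-frozen and kept at −80 °C. AFM height images were taken at 1 Hz with 512 × 512 points, fibrils masked and first-order flattened. Each fibril or granular-aggregate height and length is the mean of 20 measurements.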

Data set [2] deals with embryonic rat hippocampal neurons. Particulars: Busciglio and co-workers; cited from earlier work.
For data set [3] the following is noted: cited from earlier work.

As to “Ac-Aβ(25–35)-NH2: amphipathic amyloid-β fragment containing the hydrophobic hexapeptide GAIIGL (Ac-GSNKGAIIGLM-NH2; UniProt P05067 696-706, looked up, fragment)”, the largest oligomers observed result in data set [1] (heteroligomers from 1:1 mixture) is “hexamers and nonamers”. Besides, the “onset of cross-section deviation from isotropic oligomer model” value in data set [1] (indicates extended oligomers) is given as “starting at the trimer stage”. In addition, the “aggregates observed by AFM (1 week)” value in the data set “Atomic force microscopy” (1 week incubated, 200 μM in water, mixture at 1:1) was “abundant fibrillar aggregates”. Besides, in the data set “Atomic force microscopy” (fresh peptide, in water), the “time to fibrillar aggregates” value was “within an hour”.
Take Aβ(1–40): full length Aβ isoform: in data set [2], the “result compared with Aβ(25–35) effect on neurons” value was “similar”.
Take NFLVHSS: the “aggregation strength (class 6 steric zipper)” value (from here on “aggregation strength”) in data set [3] (PDB ID 3FTH) is “weakly aggregating”.
As for YVVFL, in data set [3] (PDB 4OLR / 4ONK), the “aggregation strength” value was “weakly aggregating”.
As for YVVFV, in data set [3] (PDB 4OLR / 4ONK), the “aggregation strength” value is recorded as “weakly aggregating”.

The values above are taken from paper PMC4174992 (The Journal of Physical Chemistry. B, 2014).
